# Results: ChEMBL document CHEMBL1131218, “Antineoplastic agents. 379. Synthesis of phenstatin phosphate” (J Med Chem, 1998)
# Columns and labels:
# [1] = target: Tubulin (Bos taurus, UniProt Q6B856+Q862L2+Q862F3); experiment: The compound was tested for the concentration to inhibit 50% of tubulin polymerization.; type: protein assay
# Procedure, shortened: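 Purified bovine brain tubulin at 1.0 mg/mL (10 μM) in 0.8 M monosodium glutamate pH 6.6 with 4% DMSO. Drug was preincubated with tubulin for 15 min at 30 °C, then chilled. GTP was added to 0.4 mM and assembly started by a jump from 0 to 30 °C, followed by spectrophotometer.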
# [2] = species: Bos taurus; experiment: Percentage inhibition of colchicine binding to tubulin by compound was evaluated; parameters: concentration or dose not given beside the values; settings: concentration not given here
# [3] = Concentration to inhibit 50% of tubulin polymerization from bovine brain; parameters: species or system Bos taurus
# Procedure, shortened: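 Purified, electrophoretically homogeneous bovine brain tubulin at 1.0 mg/mL (10 μM) in 0.8 M monosodium glutamate pH 6.6 with 4% (v/v) DMSO and varying drug concentrations. Preincubated 15 min at 30 °C, chilled on ice, then GTP added (0.4 mM final). Assembly started by a jump from 0 to 30 °C and followed by turbidity. IC50 taken from extent of assembly at 20 min. Active compounds run in at least three independent experiments.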
# [4] = system: OVCAR; experiment: The compound was tested for the concentration to inhibit 50% of ovarian OVCAR cell lines.; type: functional; settings: Homo sapiens
# [5] = system: KM-20L2; experiment: The compound was tested for the concentration to inhibit 50% of colon KM20L2 cell lines.; type: functional; settings: Homo sapiens
# [6] = system: NCI-H460; experiment: The compound was tested for the concentration to inhibit 50% lung-NSC NCI-H460 cell lines.; type: functional; settings: Homo sapiens
# [7] = system: SK-MEL-5; experiment: The compound was tested for the concentration to inhibit 50% of melanoma SK-MEL-5 cell lines.; type: functional; settings: Homo sapiens
# [8] = system: SF-295; experiment: The compound was tested for the concentration to inhibit 50% of CNS SF-295 cell lines.; type: functional; settings: Homo sapiens
# [9] = system: P388; experiment: The compound was tested for the concentration to inhibit 50% of leukemia P388 cell lines.; type: functional; settings: Mus musculus
# [10] = system: A498; experiment: The compound was tested for the concentration to inhibit 50% of renal A498 cell lines.; type: functional; settings: Homo sapiens
# [11] = system: Panel NCI-60 (60 carcinoma cell lines); experiment: The compound was tested for the concentration for 50% growth inhibition of NCI 60 cell line human tumor screen expressed in 10e-8 M; type: functional
# Procedure, shortened: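 NCI 60-cell-line screen, run in triplicate. Compounds tested in three concentration ranges (top 10⁻⁵, 10⁻⁶ and 10⁻⁷ M), each with five 10-fold dilutions. The mean panel GI50 across lines is reported with SD.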
SMILES,inhibition [2] [%],IC50 [3] [µM],GI50 [11] [µM],further results
COc1ccc(C(=O)c2cc(OC)c(OC)c(OC)c2)cc1OC(C)=O,71,–,–,IC50 [1]: 3.5 µM
COc1ccc(CCc2cc(OC)c(OC)c(OC)c2)cc1,54,3.2,–,–
COc1ccc(C(=O)c2cc(OC)c(OC)c(OC)c2)cc1OP(=O)([O-])O.[Na+],37,–,–,GI50 [4]: 0.0025 µg/mL; GI50 [5]: 0.27 µg/mL; GI50 [6]: 0.035 µg/mL; IC50 [1]: 21 µM; GI50 [7]: 0.0047 µg/mL; GI50 [8]: 0.012 µg/mL; GI50 [9]: < 0.001 µg/mL; GI50 [10]: 0.05 µg/mL
COc1ccc(/C=C\c2cc(OC)c(OC)c(OC)c2)cc1O,97,–,–,–
COc1ccc(Cc2cc(OC)c(OC)c(OC)c2)cc1O,65,3.3,–,–
COc1ccc(C(=O)c2cc(OC)c(OC)c(OC)c2)cc1OC,1,15,5.11,–
COc1ccc(/C=C\c2cc(OC)c(OC)c(OC)c2)cc1,97,–,–,IC50 [1]: 1.3 µM
COc1ccc(CCc2cc(OC)c(OC)c(OC)c2)cc1O,77,2.1,–,–
COc1ccc(C(=O)c2cc(OC)c(OC)c(OC)c2)cc1O [PHENSTATIN],86,1,0.0601,GI50 [4]: 0.0023 µg/mL; GI50 [5]: 0.04 µg/mL; GI50 [6]: 0.0057 µg/mL; GI50 [7]: 0.0038 µg/mL; GI50 [8]: 0.052 µg/mL; GI50 [9]: 0.0033 µg/mL; GI50 [10]: 0.38 µg/mL
COc1cc(C(=O)c2cc(Cl)cc(Cl)c2)cc(OC)c1OC,1,36,5.12,–
COc1cc(C(=O)c2ccc3c(c2)OCO3)cc(OC)c1OC,0,15,2.7,–
COc1cc(C(=O)c2cc(F)cc(F)c2)cc(OC)c1OC,0,39,4.94,–
COc1ccc(Cc2cc(OC)c(OC)c(OC)c2)cc1,56,4.4,–,–
COc1cc(C(=O)c2cc(C)cc(C)c2)cc(OC)c1OC,7,11,3.48,–
COc1ccc(/C=C\c2cc(OC)c(OC)c(OC)c2)cc1OP(=O)([O-])[O-].[Na+].[Na+] [FOSBRETABULIN DISODIUM],4,–,–,GI50 [4]: 0.023 µg/mL; GI50 [5]: 0.34 µg/mL; GI50 [6]: 0.029 µg/mL; IC50 [1]: > 80 µM; GI50 [7]: 0.041 µg/mL; GI50 [8]: 0.036 µg/mL; GI50 [9]: 0.0004 µg/mL; GI50 [10]: 0.041 µg/mL
COc1cc(OC)cc(C(=O)c2cc(OC)c(OC)c(OC)c2)c1,58,3.6,0.543,–
